{"source": "ChEMBL document CHEMBL1134841", "about": "“Antimalarial alkoxylated and hydroxylated chalcones [corrected]: structure-activity relationship analysis” (J Med Chem, 2001)", "data": [{"tested_on": "Plasmodium falciparum", "assay": "(§1) Inhibition of [3H]hypoxanthine incorporation in Plasmodium falciparum K1", "format": "functional, organism-based", "details": "not given", "procedure,_shortened": "(§2)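 K1 (chloroquine-resistant) parasites cultured in RPMI-1640 with 5% sodium bicarbonate and 10% type O human serum. DMSO stocks were serially diluted 10-fold in medium, covering a 10^6-fold range. Infected erythrocytes at 1–2% parasitemia and 1.5% hematocrit were incubated at 37 °C in a candle jar for 24 h. [3H]hypoxanthine was then added for a further 24 h, cells harvested and scintillation counted. IC50 from nonlinear logistic fit versus untreated control.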", "units": {"IC50": "µM"}, "values": [{"smiles": "COc1ccc(C(=O)/C=C/c2ccc([N+](=O)[O-])cc2)c(OC)c1", "note": "(stereo in doubt; 115)", "IC50": 100}, {"smiles": "COc1ccc(C(=O)/C=C/c2ccc(N(C)C)cc2)c(OC)c1", "note": "(stereo in doubt; 103)", "IC50": 55.3}, {"smiles": "COc1ccc(C(=O)/C=C/c2ccc([N+](=O)[O-])cc2)c(OC)c1", "note": "(stereo in doubt; 109)", "IC50": 415}]}, {"tested_on": "Plasmodium falciparum", "assay": "as §1", "format": "functional, organism-based", "details": "Plasmodium falciparum, 48 h", "procedure,_shortened": "as §2", "units": {"IC50": "µM"}, "values": [{"smiles": "COc1ccc(C(=O)/C=C/c2ccc(F)cc2)c(OC)c1", "IC50": 322}, {"smiles": "COc1ccc(C(=O)/C=C/c2ccc(C)cc2)c(OC)c1", "IC50": 93.8}, {"smiles": "O=C(/C=C/c1ccc(Cl)cc1Cl)c1ccc(O)cc1", "IC50": 24.5}, {"smiles": "O=C(/C=C/c1ccnc2ccccc12)c1ccc(O)cc1O", "IC50": 92.8}, {"smiles": "CCOc1ccc(C(=O)/C=C/c2ccc(OC)cc2)cc1", "IC50": 33}, {"smiles": "CCOc1ccc(C(=O)/C=C/c2cnc3ccccc3c2)cc1", "IC50": 24.9}, {"smiles": "COc1ccc(/C=C/C(=O)c2ccc(OC)cc2)cc1", "note": "[4,4'-DIMETHOXYCHALCONE]", "IC50": 21.7}, {"smiles": "COc1ccc(C(=O)/C=C/c2ccc(F)cc2F)cc1", "IC50": 26.8}, {"smiles": "CCOc1ccc(C(=O)/C=C/c2ccc(F)cc2)cc1", "IC50": 24.1}, {"smiles": "COc1ccc(/C=C/C(=O)c2ccc(OC)cc2OC)cc1", "note": "[METOCHALCONE]", "IC50": 128}, {"smiles": "COc1ccc(C(=O)/C=C/c2ccccc2)c(OC)c1", "IC50": 55.5}, {"smiles": "COc1ccc(/C=C/C(=O)c2ccc(O)cc2O)c(OC)c1", "IC50": 56.4}, {"smiles": "COc1ccc(C(=O)/C=C/c2ccc(F)cc2F)c(OC)c1OC", "IC50": 18.5}, {"smiles": "O=C(/C=C/c1cccc2ccccc12)c1ccc(O)cc1O", "IC50": 24.8}, {"smiles": "O=C(/C=C/c1ccc(C(F)(F)F)cc1)c1ccc(O)cc1O", "IC50": 26.5}, {"smiles": "CCOc1ccc(C(=O)/C=C/c2ccc([N+](=O)[O-])cc2)cc1", "IC50": 39}, {"smiles": "O=C(/C=C/c1ccc([N+](=O)[O-])cc1)c1ccc(O)cc1", "IC50": 20.4}, {"smiles": "COc1ccc(C(=O)/C=C/c2ccc(Cl)cc2)c(OC)c1", "IC50": 342}, {"smiles": "O=C(/C=C/c1ccc2ccccc2c1)c1ccc(O)cc1", "IC50": 27.5}, {"smiles": "COc1ccc(C(=O)/C=C/c2ccc(Cl)cc2Cl)c(OC)c1", "IC50": 18.8}, {"smiles": "O=C(/C=C/c1ccncc1)c1ccc(O)cc1O", "IC50": 122}, {"smiles": "Cc1ccc(/C=C/C(=O)c2ccc(O)cc2)cc1", "IC50": 25.4}, {"smiles": "O=C(/C=C/c1cccc2ccccc12)c1ccc(O)cc1", "IC50": 39.9}, {"smiles": "COc1ccc(C(=O)/C=C/c2ccc(C)cc2)cc1", "IC50": 70}, {"smiles": "CCOc1ccc(C(=O)/C=C/c2ccnc3ccccc23)cc1", "IC50": 100}, {"smiles": "COc1ccc(C(=O)/C=C/c2ccc(F)cc2Cl)c(OC)c1", "IC50": 600}, {"smiles": "CCOc1ccc(C(=O)/C=C/c2ccc(C)cc2)cc1", "IC50": 38}, {"smiles": "CCCCc1ccc(/C=C/C(=O)c2ccc(O)cc2)cc1", "IC50": 20.9}, {"smiles": "CCOc1ccc(C(=O)/C=C/c2ccc(OC)cc2OC)cc1", "IC50": 30}, {"smiles": "O=C(/C=C/c1cccc(Cl)c1)c1ccc(O)cc1", "IC50": 33.1}, {"smiles": "COc1ccc(C(=O)/C=C/c2ccc([N+](=O)[O-])cc2)c(OC)c1OC", "IC50": 22.5}, {"smiles": "COc1ccc(C(=O)/C=C/c2ccc(N(C)C)cc2)c(OC)c1OC", "IC50": 18}, {"smiles": "CCOc1ccc(C(=O)/C=C/c2ccc(Cl)cc2Cl)cc1", "IC50": 96}, {"smiles": "COc1ccc(C(=O)/C=C/c2ccccc2Cl)c(OC)c1OC", "IC50": 41.5}, {"smiles": "CCOc1ccc(C(=O)/C=C/c2ccc(N(C)C)cc2)cc1", "IC50": 30}, {"smiles": "COc1ccc(C(=O)/C=C/c2ccc(Cl)c(Cl)c2)c(OC)c1", "IC50": 298}, {"smiles": "CCc1ccc(/C=C/C(=O)c2ccc(OC)c(OC)c2OC)cc1", "IC50": 16.5}, {"smiles": "COc1ccc(C(=O)/C=C/c2ccnc3ccccc23)c(OC)c1OC", "IC50": 60}, {"smiles": "COc1ccc(C(=O)/C=C/c2cccc3ccccc23)c(OC)c1", "IC50": 320}, {"smiles": "CCOc1ccc(C(=O)/C=C/c2ccc(C#N)cc2)cc1", "IC50": 540}, {"smiles": "O=C(/C=C/c1ccnc2ccccc12)c1ccc(O)cc1", "IC50": 51}, {"smiles": "O=C(/C=C/c1ccc(Cl)cc1)c1ccc(O)cc1", "IC50": 38}, {"smiles": "COc1ccc(C(=O)/C=C/c2ccnc3ccccc23)cc1", "IC50": 43}, {"smiles": "COc1ccc(C(=O)/C=C/c2ccccc2)c(OC)c1OC", "IC50": 15.8}, {"smiles": "COc1ccc(/C=C/C(=O)c2ccc(O)cc2)cc1", "IC50": 32.2}]}]}
